Test results: ChEMBL document CHEMBL4038314, “Synthetic Modification within the "RPRL" Region of Apelin Peptides: Impact on Cardiovascular Activity and Stability to Neprilysin and Plasma Degradation” (J Med Chem, 2017)
The source made the active and inactive calls. No cut-off for these calls is given here. Starred links: 1 amine or outer side, 2 acyl side, 3 side chain; linkers in the order of their positions; H or OH if unused. Non-standard residues stand in square brackets, D forms with d. Residues, ends and D or L forms follow the SMILES beside them. Phe(4-Br) = N[C@@H](Cc1ccc(Br)cc1)C(=O)O; X1 = N=C(N)NCCCN(N[*:1])C(=O)[*:2]; azaLeu = CC(C)CN(N[*:1])C(=O)[*:2]; αMeR = C[C@](N)(CCCNC(=N)N)C(=O)O; αMeL = CC(C)C[C@](C)(N)C(=O)O; Nle = CCCC[C@H](N)C(=O)O; Aib = CC(C)(N)C(=O)O

What was measured:
Mus musculus [1] = assay: Cardiotoxicity in anesthetized mouse assessed as induction of tachycardia at 1.4 uM/kg, iv relative to control; type: toxicity, organism-based; details: in vivo, 1.4 µmol/kg
In short: (§1)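 Mice under 1.5% isoflurane, body temperature held at 36 °C on a heating pad. Aorta cannulated via the right carotid artery with a 1.2F PV loop catheter to record arterial pressure and heart rate continuously. Peptide given systemically through the right internal jugular vein.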

Mus musculus [2] = assay: Cardiovascular activity in anesthetized mouse assessed as decrease in blood pressure at 1.4 uM/kg, iv relative to control; type: functional, organism-based; in short: as §1
Neprilysin [3] = biological target: T1, Neprilysin (Homo sapiens, UniProt P08473); assay: Drug metabolism assessed as recombinant human NEP-medited peptide proteolysis at 1 mM up to 72 hrs by LC-MS analysis; type: ADME; details: 1000 µM
T1 sequence (P08473 whole entry): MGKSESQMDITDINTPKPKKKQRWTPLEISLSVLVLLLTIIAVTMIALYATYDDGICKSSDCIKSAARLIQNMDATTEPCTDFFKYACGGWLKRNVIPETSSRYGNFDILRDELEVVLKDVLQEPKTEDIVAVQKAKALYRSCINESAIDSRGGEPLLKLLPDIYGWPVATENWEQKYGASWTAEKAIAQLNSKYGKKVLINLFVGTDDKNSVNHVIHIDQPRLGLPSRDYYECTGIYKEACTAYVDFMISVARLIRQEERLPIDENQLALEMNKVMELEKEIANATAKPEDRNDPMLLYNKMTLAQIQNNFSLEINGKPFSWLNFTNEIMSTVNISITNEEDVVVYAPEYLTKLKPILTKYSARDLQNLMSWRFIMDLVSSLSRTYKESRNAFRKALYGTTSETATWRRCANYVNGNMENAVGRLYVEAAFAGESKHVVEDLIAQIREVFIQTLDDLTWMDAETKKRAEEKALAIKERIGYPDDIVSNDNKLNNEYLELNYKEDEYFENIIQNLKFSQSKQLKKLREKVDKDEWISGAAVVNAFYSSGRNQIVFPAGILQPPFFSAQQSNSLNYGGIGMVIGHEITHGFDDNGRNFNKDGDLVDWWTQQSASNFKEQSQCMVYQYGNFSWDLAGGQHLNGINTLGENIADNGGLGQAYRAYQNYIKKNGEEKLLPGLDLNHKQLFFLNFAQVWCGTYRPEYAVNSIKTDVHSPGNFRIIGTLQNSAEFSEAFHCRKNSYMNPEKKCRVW
In short: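 Recombinant human NEP, 3.1 nM final in 100 mM Tris, 100 mM NaCl, 10 μM ZnCl2, pH 7.5, preincubated 10 min at 37 °C. Then 5 μL of 1 mM peptide stock and dansyl-YVG internal standard added; incubated at 37 °C for up to 72 h. Extracted-ion LC−MS ratio of parent to standard compared with 0 h and converted to percent cleaved.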

Neprilysin [4] = biological target: T1, Neprilysin; assay: Drug degradation in human plasma assessed as NEP-mediated degradation by measuring amount of apelin remaining after 60 mins by RP-HPLC analysis; type: ADME; details: 1 h
In short: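 Human plasma (20 μL) prewarmed to 37 °C, then 5 μL of 400 μM peptide added and incubated for set times; done in triplicate. Quenched with 10% aqueous TFA, dansyl-YVG internal standard added, and peptides recovered on a C18 spin column with 40% acetonitrile/0.1% TFA. Analysed by C18 RP-HPLC; peptide/standard peak-area ratio compared with the 0 min ratio.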

Neprilysin [5] = biological target: T1, Neprilysin; assay: Inhibition of recombinant human NEP using pyr-1-apelin-13 as substrate assessed as peptide degradation at 1 mM preincubated for 10 mins followed by substrate addition measured after 72 hrs by LC-MS analysis; details: 1000 µM
In short: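 Recombinant human NEP, 3.1 nM in Tris/NaCl/10 μM ZnCl2 buffer, pH 7.5, preincubated 10 min at 37 °C with 5 μL of 1 mM analogue stock (equimolar to substrate) plus dansyl-YVG standard. Then 5 μL of 1 mM pyr-1-apelin-13 added. Aliquots taken at 0, 1, 4, 24 and 72 h and analysed by LC−MS; duplicate per time point.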

Heart [6] = assay: Cardioprotective activity against Langendorff isolated mouse heart ischemia-reperfusion model assessed as improvement in LVDP at 1 uM administered for 10 mins during start of 40 mins reperfusion period post 30 mins ischemic induction; type: functional, tissue-based
In short: (§2)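 Mouse hearts (heparinized, isoflurane 1.5−2%) excised and Langendorff-perfused at constant 80 mmHg with modified Krebs−Henseleit buffer, 37 °C, 95% O2/5% CO2, pH 7.4. After 10 min baseline, 30 min global ischemia, then 40 min reperfusion. Peptide at 1 μM given for the first 10 min of reperfusion, with saline sham and native apelin-17 as controls. Left ventricular function recorded continuously.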

Heart [7] = assay: Cardioprotective activity against Langendorff isolated mouse heart ischemia-reperfusion model assessed as minimum derivative change in diastolic pressure over time at 1 uM administered for 10 mins during start of 40 mins reperfusion period post 30 mins ischemic induction; type: functional, tissue-based; in short: as §2
Heart [8] = assay: Cardioprotective activity against Langendorff isolated mouse heart ischemia-reperfusion model assessed as maximum derivative change in systolic pressure over time at 1 uM administered for 10 mins during start of 40 mins reperfusion period post 30 mins ischemic induction; type: functional, tissue-based; in short: as §2
Heart [9] = assay: Cardioprotective activity against Langendorff isolated mouse heart ischemia-reperfusion model assessed as improvement in RPP at 1 uM administered for 10 mins during start of 40 mins reperfusion period post 30 mins ischemic induction; type: functional, tissue-based; in short: as §2

SMILES | Activity (Mus musculus [1]) | Activity (Mus musculus [2]) | Drug metabolism (Neprilysin [3]) | Drug degradation (Neprilysin [4]) | inhibition (INH) (Neprilysin [5]) | Activity (Heart [6]) | Activity (Heart [7]) | Activity (Heart [8]) | Activity (Heart [9])
CCCC[C@H](NC(=O)[C@@H]1CCCN1C(=O)CNC(=O)[C@H](CCCCN)NC(=O)[C@H](Cc1c[nH]cn1)NC(=O)[C@H](CO)NC(=O)[C@H](CC(C)C)NC(=O)[C@H](CCCNC(=N)N)NC(=O)[C@@H]1CCCN1C(=O)[C@H](CCCNC(=N)N)NC(=O)[C@H](CCC(N)=O)NC(=O)[C@H](CCCNC(=N)N)NC(=O)[C@H](CCCNC(=N)N)NC(=O)[C@H](Cc1ccccc1)NC(=O)[C@@H](N)CCCCN)C(=O)NC(C)(C)C(=O)N[C@@H](Cc1ccc(Br)cc1)C(=O)O (H-KFRRQRPRLSHKGP[Nle][Aib][Phe(4-Br)]-OH) | Toxic | Active | Metabolite_Detected | 35% |  |  |  |  | 
CCCC[C@H](NC(=O)[C@@H]1CCCN1C(=O)CNC(=O)[C@H](CCCCN)NC(=O)[C@H](Cc1c[nH]cn1)NC(=O)[C@H](CO)NC(=O)[C@@H](CC(C)C)NC(=O)[C@H](CCCNC(=N)N)NC(=O)[C@@H]1CCCN1C(=O)[C@H](CCCNC(=N)N)NC(=O)[C@@H]1CCC(=O)N1)C(=O)NC(C)(C)C(=O)N[C@@H](Cc1ccc(Br)cc1)C(=O)O |  | inactive | Metabolite_Notdetected | 22% | Not Active |  |  |  | 
CCCC[C@H](NC(=O)[C@@H]1CCCN1C(=O)CNC(=O)[C@H](CCCCN)NC(=O)[C@H](Cc1c[nH]cn1)NC(=O)[C@H](CO)NC(=O)[C@H](CC(C)C)NC(=O)[C@](C)(CCCNC(=N)N)NC(=O)[C@@H]1CCCN1C(=O)[C@H](CCCNC(=N)N)NC(=O)[C@@H]1CCC(=O)N1)C(=O)NC(C)(C)C(=O)N[C@@H](Cc1ccc(Br)cc1)C(=O)O |  |  | Metabolite_Notdetected | 62% | Not Active |  |  |  | 
CSCC[C@H](NC(=O)[C@@H]1CCCN1C(=O)CNC(=O)[C@H](CCCCN)NC(=O)[C@H](Cc1cnc[nH]1)NC(=O)[C@H](CO)NC(=O)[C@H](CC(C)C)NC(=O)[C@H](CCCNC(=N)N)NC(=O)[C@@H]1CCCN1C(=O)[C@H](CCCNC(=N)N)NC(=O)[C@H](CCC(N)=O)NC(=O)[C@H](CCCNC(=N)N)NC(=O)[C@H](CCCNC(=N)N)NC(=O)[C@H](Cc1ccccc1)NC(=O)[C@@H](N)CCCCN)C(=O)N1CCC[C@H]1C(=O)N[C@@H](Cc1ccccc1)C(=O)O | Toxic | Active | Metabolite_Detected | 39% |  | Active | Active | Active | Active
CCCC[C@H](NC(=O)[C@@H]1CCCN1C(=O)CNC(=O)[C@H](CCCCN)NC(=O)[C@H](Cc1c[nH]cn1)NC(=O)[C@H](CO)NC(=O)[C@H](CC(C)C)NC(=O)[C@](C)(CCCNC(=N)N)NC(=O)[C@@H]1CCCN1C(=O)[C@H](CCCNC(=N)N)NC(=O)[C@H](CCC(N)=O)NC(=O)[C@H](CCCNC(=N)N)NC(=O)[C@H](CCCNC(=N)N)NC(=O)[C@H](Cc1ccccc1)NC(=O)[C@@H](N)CCCCN)C(=O)NC(C)(C)C(=O)N[C@@H](Cc1ccc(Br)cc1)C(=O)O (H-KFRRQRP[αMeR]LSHKGP[Nle][Aib][Phe(4-Br)]-OH) | Toxic |  | Metabolite_Notdetected | 55% | Not Active |  |  |  | 
CCCC[C@H](NC(=O)[C@@H]1CCCN1C(=O)CNC(=O)[C@H](CCCCN)NC(=O)[C@H](Cc1c[nH]cn1)NC(=O)[C@H](CO)NC(=O)[C@H](CC(C)C)NC(=O)N(CCCNC(=N)N)NC(=O)[C@@H]1CCCN1C(=O)[C@H](CCCNC(=N)N)NC(=O)[C@H](CCC(N)=O)NC(=O)[C@H](CCCNC(=N)N)NC(=O)[C@H](CCCNC(=N)N)NC(=O)[C@H](Cc1ccccc1)NC(=O)[C@@H](N)CCCCN)C(=O)NC(C)(C)C(=O)N[C@@H](Cc1ccc(Br)cc1)C(=O)O (H-KFRRQRP[X1]LSHKGP[Nle][Aib][Phe(4-Br)]-OH) | Toxic | Active | Metabolite_Notdetected | 94% | Not Active | Active | Active | Active | Active
CSCC[C@H](NC(=O)[C@@H]1CCCN1C(=O)CNC(=O)[C@H](CCCCN)NC(=O)[C@H](Cc1cnc[nH]1)NC(=O)[C@H](CO)NC(=O)[C@H](CC(C)C)NC(=O)[C@H](CCCNC(=N)N)NC(=O)[C@@H]1CCCN1C(=O)[C@H](CCCNC(=N)N)NC(=O)[C@@H]1CCC(=O)N1)C(=O)N1CCC[C@H]1C(=O)N[C@@H](Cc1ccccc1)C(=O)O |  |  | Metabolite_Detected | 12% |  |  |  |  | 
CCCC[C@H](NC(=O)[C@@H]1CCCN1C(=O)CNC(=O)[C@H](CCCCN)NC(=O)[C@H](Cc1c[nH]cn1)NC(=O)[C@H](CO)NC(=O)N(CC(C)C)NC(=O)[C@H](CCCNC(=N)N)NC(=O)[C@@H]1CCCN1C(=O)[C@H](CCCNC(=N)N)NC(=O)[C@H](CCC(N)=O)NC(=O)[C@H](CCCNC(=N)N)NC(=O)[C@H](CCCNC(=N)N)NC(=O)[C@H](Cc1ccccc1)NC(=O)[C@@H](N)CCCCN)C(=O)NC(C)(C)C(=O)N[C@@H](Cc1ccc(Br)cc1)C(=O)O (H-KFRRQRPR[azaLeu]SHKGP[Nle][Aib][Phe(4-Br)]-OH) | Toxic | Active | Metabolite_Notdetected | 68% | Not Active | Active | Active | Active | Active
CCCC[C@H](NC(=O)[C@@H]1CCCN1C(=O)CNC(=O)[C@H](CCCCN)NC(=O)[C@H](Cc1c[nH]cn1)NC(=O)[C@H](CO)NC(=O)[C@@H](CC(C)C)NC(=O)[C@H](CCCNC(=N)N)NC(=O)[C@@H]1CCCN1C(=O)[C@H](CCCNC(=N)N)NC(=O)[C@H](CCC(N)=O)NC(=O)[C@H](CCCNC(=N)N)NC(=O)[C@H](CCCNC(=N)N)NC(=O)[C@H](Cc1ccccc1)NC(=O)[C@@H](N)CCCCN)C(=O)NC(C)(C)C(=O)N[C@@H](Cc1ccc(Br)cc1)C(=O)O (H-KFRRQRPR[dL]SHKGP[Nle][Aib][Phe(4-Br)]-OH) | Toxic |  | Metabolite_Notdetected | 80% | Not Active |  |  |  | 
CCCC[C@H](NC(=O)[C@@H]1CCCN1C(=O)CNC(=O)[C@H](CCCCN)NC(=O)[C@H](Cc1c[nH]cn1)NC(=O)[C@H](CO)NC(=O)N(CC(C)C)NC(=O)[C@H](CCCNC(=N)N)NC(=O)[C@@H]1CCCN1C(=O)[C@H](CCCNC(=N)N)NC(=O)[C@@H]1CCC(=O)N1)C(=O)NC(C)(C)C(=O)N[C@@H](Cc1ccc(Br)cc1)C(=O)O |  |  | Metabolite_Notdetected | 2% | Not Active | inactive | inactive | inactive | inactive
CCCC[C@H](NC(=O)[C@@H]1CCCN1C(=O)CNC(=O)[C@H](CCCCN)NC(=O)[C@H](Cc1c[nH]cn1)NC(=O)[C@H](CO)NC(=O)[C@](C)(CC(C)C)NC(=O)[C@H](CCCNC(=N)N)NC(=O)[C@@H]1CCCN1C(=O)[C@H](CCCNC(=N)N)NC(=O)[C@H](CCC(N)=O)NC(=O)[C@H](CCCNC(=N)N)NC(=O)[C@H](CCCNC(=N)N)NC(=O)[C@H](Cc1ccccc1)NC(=O)[C@@H](N)CCCCN)C(=O)NC(C)(C)C(=O)N[C@@H](Cc1ccc(Br)cc1)C(=O)O (H-KFRRQRPR[αMeL]SHKGP[Nle][Aib][Phe(4-Br)]-OH) | Toxic |  | Metabolite_Notdetected | 48% | Not Active |  |  |  | 
